Data on 3 compounds can be found in ChEMBL document CHEMBL1123318, “(S)-3-[(benzyloxy)methyl]morpholine hydrochloride: a nonstimulant appetite suppressant without conventional neurotransmitter releasing properties” (J Med Chem, 1986).

Some results are limits rather than exact numbers.

Assay [1] concerns Canis familiaris. In words: Compound was evaluated for mean reduction in food in take in dogs at 2 hour after dosing. It is filed as functional, Canis lupus familiaris. In a few lines:
(§1)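 Mature beagle dogs were trained to a daily 4-h feeding period with free access to meat. Groups of three received oral drug in soft gelatin capsules 1 h before feeding, and controls received empty capsules. All dogs got placebo on days 1–2, then drug or placebo on days 3–5. Leftover food was weighed at 1 and 2 h. Per-dog % change was taken against the days 1–2 mean, then averaged over days 3–5 and per group.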

Assay [2] is filed under the species Rattus norvegicus. The experiment in a line: Compound was found to have no effect on the release or uptake of dopamine at in rat brain synaptosomes; Inactive. The format is functional.
Assay [3] is filed under the species Rattus norvegicus. In words: Compound was found to have no effect on the release or uptake of serotonin at in rat brain synaptosomes; Inactive. The format is functional.
Assay [4] is filed under the species Rattus norvegicus. The experiment in a line: Compound was found to have no effect on the release or uptake of noradrenaline at in rat brain synaptosomes; Inactive. It is filed as functional.
Assay [5] relates to Canis familiaris. The experiment in a line: Compound was evaluated for mean reduction in food intake in dogs at a dose 15 mg/kg at 2 hour after dosing for the first 3 days. It is filed as functional, Canis lupus familiaris. In a few lines: (§2)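 Chronic regime: three beagle dogs on a daily 4-h meat feeding period were given a daily oral dose for 3 weeks. Food intake was measured 2 h after dosing. The mean % reduction versus control intake was compared between the first 3 and the last 3 days of the test.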

The species entered for assay [6] is Canis familiaris. In words: Compound was evaluated for oral ED50 for appetite suppression in dogs. The format is functional. To be noted: Canis lupus familiaris. The method in brief: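 ED50 for the 1-h food intake effect: five pairs of trained beagle dogs were randomly allocated to oral 5, 10, 15 or 20 mg/kg or to an undosed placebo pair. Treatments ran on successive days in a Latin Square design, and food was weighed 1 h into the feeding period.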

Assay [7] concerns Canis familiaris. The experiment in a line: Compound was evaluated for mean reduction in food intake in dogs at 1 hour after dosing. It is filed as functional, Canis lupus familiaris. In a few lines:
as §1

In assay [8] the test system is Canis familiaris. In words: Compound was evaluated for mean reduction in food intake in dogs at a dose 15 mg/kg at 2 hour after dosing for the last 3 days. The format is functional, Canis lupus familiaris. The method in brief:
as §2

The test system of assay [9] is Canis familiaris. The experiment in a line: Compound was evaluated for mean increase in food intake in dogs at 1 hour after oral administration at a dose 10 mg/kg. The format is functional, Canis lupus familiaris. In a few lines:
as §1

In assay [10] the test system is Canis familiaris. The experiment in a line: Compound was evaluated for mean increase in food intake in dogs after oral administration at a dose 3 mg/kg. The format is functional, Canis lupus familiaris.
For assay [11], the system named is Canis familiaris. The experiment in a line: Compound was evaluated for mean reduction in food intake in three dogs at a dose 3 mg/kg orally for 3 weeks at 2 hour after dosing for the first 3 days. It is filed as functional, Canis lupus familiaris. To be noted: route oral. In a few lines:
as §2

A word on the IC50: it is the midpoint of a concentration-inhibition curve. For orientation: ED50 means the dose that gives a 50% effect, or the effect in half of the subjects.

For the compound `Cl.c1ccc(COC[C@H]2COCCN2)cc1`, the Reduction in the assay on Canis familiaris [1] came out at 47%; in the assay with Canis familiaris [5] it was 53%; with Canis familiaris [7] it was 51%; with Canis familiaris [8] it was 56%. Also, the IC50 in the assay filed under Rattus norvegicus [2], in the assay filed under Rattus norvegicus [3] and in the assay listed under Rattus norvegicus [4] was greater than 10 µM in each case. For the same compound, the ED50 in the assay listed under Canis familiaris [6] was 12 mg/kg.

The compound `Cl.c1ccc(COC[C@@H]2COCCN2)cc1` had an Increase in the assay on Canis familiaris [9] of 13%.

With `CCN(CC)C(C)C(=O)c1ccccc1.Cl` (configuration not stated) [DIETHYLPROPION HYDROCHLORIDE], the Increase in the assay with Canis familiaris [10] stood at 5%. Also, the 50% effective dose (ED50) in the assay filed under Canis familiaris [6] was found to be 2 mg/kg. In addition, the Reduction in the assay on Canis familiaris [11] came out at 86%.
